Screens from PubChem BioAssay.
PHOSPHO1 block – blocks human PHOSPHO1 phosphatase activity; Q8TCT1; AID 1565; recombinant PHOSPHO1, absorbance phosphatase assay; actives 1.1% (n = 290,000); inhibition, % at 13.3 µM; in the data active = inhibition above about 60%
Target sequence (Q8TCT1 whole entry, looked up): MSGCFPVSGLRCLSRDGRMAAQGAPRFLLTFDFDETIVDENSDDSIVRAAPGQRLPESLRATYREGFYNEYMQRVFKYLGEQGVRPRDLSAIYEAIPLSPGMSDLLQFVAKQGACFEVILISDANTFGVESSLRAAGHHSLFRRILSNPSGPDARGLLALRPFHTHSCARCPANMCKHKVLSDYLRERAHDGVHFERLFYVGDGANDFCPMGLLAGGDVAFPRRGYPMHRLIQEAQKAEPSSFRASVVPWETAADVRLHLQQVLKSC
RGS4 act – RGS4 potentiation or activation. HEK293 M3R/inducible RGS4, carbachol calcium flux Fluo4; stronger effect = lower value. AID 463111. actives 0.92% (n = 310,000). B-score at 10 µM;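 active = B-score of the integrated calcium signal more than 4 SD below the library mean, with starting fluorescence not abnormally high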;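 also: negative B-score means reduced calcium response which marks RGS4 activation or potentiation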
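Also added: carbachol at ECmax as muscarinic agonist stimulus; Assay system: HEK293 cells with stable M3R and inducible RGS4; Timing: overnight RGS4 induction, 30 min dye load 37 °C, 20 min compound RT; Measured by: Fluo4-AM (2 µM) calcium-flux fluorescence, kinetic read.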
MrgX1 agonist – agonists of human MrgX1 receptor. Q96LB2. MrgX1-HEK293 cells, Fluo-4 calcium fluorescence, agonist mode; stronger effect = higher value. B-score at 10 µM. actives 0.44% (n = 310,000). AID 588627;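 active = calcium response B-score plate-corrected fluorescence ratio at least 3 library SD, with starting fluorescence B-score inside 5 SD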
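times = overnight plating, then 30 min 37 °C plus 30 min room-temperature dye loading | assay system = stable human MrgX1 HEK293 cell line | input = fifteen thousand cells per well | signal = kinetic calcium dye fluorescence, Fluo-4 NW | dosing = compound delivered in addition one of three | read-out = B-scored fluorescence response ratio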
RGS4 block – inhibitors of human RGS4; P49798; HEK293 M3R/RGS4 inducible, Fluo-4 calcium flux; stronger effect = higher value; triggered by carbachol at its EC20; B-score at 10 µM; actives 0.45% (n = 310,000);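 active = B-score, a plate-corrected calcium signal, over three deviations above library mean, with baseline fluorescence within five deviations of library mean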;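 also: RGS4 expression induced by doxycycline in cells with stable M3 receptor; B-score is computed from the integrated fluorescence ratio over baseline after carbachol; higher B-score means a larger calcium signal and so more RGS4 inhibition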
Target sequence (P49798 whole entry, looked up): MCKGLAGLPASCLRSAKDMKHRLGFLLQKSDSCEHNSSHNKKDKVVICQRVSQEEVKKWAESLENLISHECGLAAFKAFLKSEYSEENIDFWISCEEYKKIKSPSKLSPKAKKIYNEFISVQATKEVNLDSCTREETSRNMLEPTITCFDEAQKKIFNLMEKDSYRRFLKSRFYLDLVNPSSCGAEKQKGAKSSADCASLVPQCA
MrgX1 antag – blocks BAM8-22 activation of human MrgX1 receptor; Q96LB2; MRGX1-HEK293 calcium flux, Fluo-4, BAM8-22 antagonism; stronger effect = lower value; B-score at 10 µM; actives 1.3% (n = 310,000);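 active = calcium-response B-score plate-corrected more than 3 library SD below zero, starting fluorescence within 5 deviations, no agonist response on first addition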;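 also: peak minus trough fluorescence over baseline after final BAM8-22 challenge near maximal dose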
MrgX1 PAM – allosterically activates human MrgX1 receptor signaling; MrgX1-HEK293, Fluo-4 calcium flux, FDSS; stronger effect = higher value; B-score at 10 µM; actives 0.63% (n = 310,000); AID 588675;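 active = plate-corrected calcium response at least 3 library SD above typical, normal starting fluorescence, not activating the receptor alone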;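 also: compound read alongside a low EC10 to EC30 dose of BAM8-22 agonist; peak minus trough fluorescence over baseline measured at the second addition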
The depositor's hits bear a star; i = inactive; x = no result given. Most compounds without a hit are left out; they make up all but 4.5% or so of the library.

SMILES	PHOSPHO1 block	RGS4 act	MrgX1 agonist	RGS4 block	MrgX1 antag	MrgX1 PAM
O=C(Nc1ccc(N2CCN(C(=O)c3ccccc3F)CC2)cc1)c1ncn[nH]1	-17	i	i	i	i	i
CCCCN(C(=O)COC(=O)COc1c(C)cc(C)cc1C)c1c(N)n(CCC)c(=O)[nH]c1=O	x	i	i	i	-8.2*	i
Clc1ccc(SCc2cc(Cl)nc(-c3ccccc3)n2)cc1	x	-7*	i	i	i	i
Cc1cc(C)cc(N(CCC#N)C(=O)COC(=O)c2ccccc2SCC(=O)N2CCCC2)c1	26	-7.1*	i	i	i	i
COc1ccc(-n2c(-c3cnccn3)n[nH]c2=S)cc1	94*	i	i	i	i	i
O=C(CNc1cccc(S(=O)(=O)N2CCOCC2)c1)Nc1cccc(Br)c1	x	i	i	i	i	i
CC(CCc1ccccc1)NCc1cccc2ccccc12 (stereo not drawn)	19	i	i	i	i	i
Cc1cc(C)c(C#N)c(Oc2ccccc2Br)n1	48	i	i	i	i	i
Cc1ccc(NC(=O)CCC(=O)N2CCC(C)CC2)c([N+](=O)[O-])c1	46	i	i	i	i	i
Nc1c(/C=C2/C=CC(=O)C(O)=C2)c(=O)nc2sc(CC(=O)N3CCCC3)nn12	40	i	i	i	i	i
CCOc1ccc(NC(=O)C2C3CCC4C(CCC32)C4(Cl)Cl)cc1 (stereo not drawn)	32	i	i	i	i	i
N#Cc1c(N)sc(=S)c2c1CCCCC2	31	i	i	i	i	i
Cc1cccn2c(CN3CCNC(=O)CC3)c(C(=O)N(C)CCc3ccccc3)nc12	43	i	i	i	i	i
CCc1cc(C(=O)N(CCCOC)c2c(N)n(Cc3ccccc3)c(=O)[nH]c2=O)sc1C	x	i	i	i	i	i
CCOc1cc(N2CCOCC2)c(OCC)cc1NC(=O)COC(=O)COc1ccc(C#N)cc1	43	i	i	i	-6.3*	i
CNc1c(NS(=O)(=O)c2ccc(Cl)s2)c(=O)oc2ccccc12	14	i	i	i	i	i
Cc1ccc(C(=O)c2sc(Nc3ccccc3)c(C#N)c2N)cc1	-6	i	i	i	i	i
Cc1cccc(-n2nc(C(=O)c3ccco3)cc(-c3nc4ccccc4[nH]3)c2=N)c1	-17	-8.1*	i	i	i	i
Cc1c(C(=O)N2CCN(Cc3ccc4c(c3)OCO4)CC2)sc2ncnc(N3CCN(c4ccccc4F)CC3)c12	49	i	i	i	-5.4*	i
O=c1c2ccccc2nc(/C=C/c2ccc3c(c2)OCO3)n1CCCO	10	x	x	x	x	x
CC1CN(C(=S)Nc2ccccc2C(F)(F)F)CC(C)O1 (stereo not drawn)	43	i	i	i	i	i
CC1=C(C)CC(C(=O)NCc2ccccn2)C(C(=O)O)C1 (stereo not drawn)	-10	i	i	i	i	i
Cc1cc(C)n(-c2ccc(Cl)c(C(=O)Nc3ccc(-c4nnc5n4CCCCC5)cc3)n2)n1	62*	i	i	i	i	i
COC(=O)Cn1c(=NC(=O)c2ccc(Cl)s2)sc2cc(C)ccc21	9	i	i	i	-5.9*	i
CC(=O)c1cccc(NC(=O)c2ccc3c(=O)n4c(nc3c2)CCCCC4)c1	24	i	i	i	i	i
SMILES	PHOSPHO1 block	RGS4 act	MrgX1 agonist	RGS4 block	MrgX1 antag	MrgX1 PAM
Cc1ccccc1OCc1nnc(SCC(=O)Nc2ccc(N3CCOCC3)cc2)n1C	27	i	i	i	i	i
CC(C)C[C@H](NC(=O)[C@@H]1Cc2ccccc2CN1)C(=O)Nc1ccc(C(C)C)cc1	5	i	i	i	i	i
CC1CCN(C(=O)COC(=O)CSc2ccc(C(N)=O)cc2[N+](=O)[O-])CC1	x	i	i	i	i	i
CCOC(=O)CSc1nc2cc(C(=O)OC)ccc2c(=O)n1CCN1CCOCC1	70*	i	i	i	i	i
Cn1cccc1/C=N\NC(=O)C1COc2ccc(C(C)(C)C)cc2O1 (stereo not drawn)	29	i	i	i	i	8.1*
CCCCN(CC)S(=O)(=O)c1ccc(C(=O)Nc2nnc(-c3cccs3)o2)cc1	12	i	33*	i	i	i
COc1ccc(CN2CCN(CC=C(C)C)C(CCO)C2)cc1Cn1cccn1 (stereo not drawn)	18	i	28*	i	i	i
Cc1c(N=C(N)/N=C(\N)Nc2ccc(Br)cc2)c(=O)n(-c2ccccc2)n1C	-6	i	i	i	i	i
N=C1/C(=C\c2ccc(-c3cccc(C(=O)O)c3)o2)C(=O)N=C2SC=C(c3ccccc3)N12	80*	i	i	i	i	7.1*
Cc1cc(C)n2nc3nc4c(cc3c2n1)CCCC4	98*	i	i	i	i	i
CCOC(=O)C1=C(CSc2nc(C)cc(C)c2C#N)OC(N)=C(C#N)C1c1ccccc1 (stereo not drawn)	91*	i	i	i	i	i
O=C1CSC2(N1)C1CC3CC(C1)CC2C3 (stereo not drawn)	27	i	i	i	i	i
CCn1c2ccc(C)cc2c2nnc(NN)nc21	-9	i	29*	i	i	i
Cc1cc(/C=N/n2cnnc2)c(C)n1-c1ccc(Cl)cc1	-17	i	i	i	i	i
COc1ccc2nc(-c3ccccc3)nc(SCC(=O)NCC3CCCO3)c2c1 (stereo not drawn)	35	i	i	i	i	i
COc1cccc(CNc2ncc(Br)cc2Br)c1O	23	i	i	i	i	i
O=C(NCC(=O)N(c1ccc(F)cc1)C(C(=O)NC1CCCC1)c1cccnc1)c1cccs1 (stereo not drawn)	45	i	i	i	i	i
Cc1ccc(-n2c(Cc3cccn3C)nnc2SCC(=O)NCc2ccco2)cc1	78*	i	i	i	i	i
CC(=O)N1CCc2cc(S(=O)(=O)NCC(=O)NCc3ccccc3Cl)ccc21	65*	i	i	i	i	i
O=C(CSc1n[nH]c(-c2ccccc2)n1)Nc1ccccc1O	38	i	i	i	i	i
